# Compound activity deposited in PubChem by several laboratories.
# Hits are enriched below; roughly 9.4% of the tested compounds scored in any of these assays.
# CSC inhib: cancer stem cell inhibition | inhibition, % at 7.5 µM | 300,000 compounds, 1.1% hits | cancer stem cell-like cells viability, luminescence | AID 2717; in the data active = inhibition above about 75%; tested in HMLE shEcad cells
# Lmaj promast: inhibitors of Leishmania major promastigote growth. inhibition, % at 10 µM. Leishmania major promastigotes, resazurin fluorescence viability. 200,000 compounds, 9% hits; in the data active = inhibition above about 50%;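 also: promastigotes grown with compound for 44 hours at 28 °C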
# Mdm2-MdmX inh: disrupts the human Mdm2-MdmX interaction; O15151+Q00987; SaOS-2 split-luciferase Mdm2/MdmX complementation, luminescence; inhibition, % at 8 µM; 330,000 compounds, 3% hits; AID 485346;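 active = inhibition of at least 50% at 8 µM in the primary screen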
# Beta apoptosis: beta cell apoptosis inhibition; 300,000 compounds, 0.8% hits; protection from apoptosis, % (no concentration beside the values); AID 435005; INS-1E cytokine-induced death, ATP luminescence, 48 h; percent of positive-control rescue, neutral wells zero;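 active = Every replicate reaches about 75%, or at least half do and their mean reaches it too, limit read from the data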;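 also: higher means more ATP so stronger rescue from cytokine killing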
# SKKanGAS inh: blocks kanamycin growth of S. pyogenes SKKanGAS strain; inhibition, % at 7.5 µM; 300,000 compounds, 1.3% hits; BacTiter-Glo, 6 h;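 active = mean replicate score, as percent of positive control median, at least 50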;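 also: strain carries kanamycin resistance gene driven by streptokinase promoter and grows in 40 µg/ml kanamycin; loss of luminescence reflects streptokinase promoter inhibition or plain growth inhibition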
# T cruzi inh: blocks replication of Trypanosoma cruzi; T. cruzi beta-gal in NIH3T3, luminescence, 90 h; inhibition, % (no concentration beside the values); 300,000 compounds, 1.4% hits;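 active = mean inhibition across valid replicates above about 55%, limit read from the data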;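 also: signal also drops with host cell toxicity which is not excluded here; higher percent means less beta-gal luminescence so fewer parasites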
#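 Test system: β-gal T. cruzi (Tulahuen C4) inside NIH/3T3 cells / Quantity: 5,000 cells/well / Measured by: luminescence from GalScreen with 0.05% NP40, read after 60 min / Medium: DMEM plus 2% FBS / Measure: parasite load inhibition, % / Reagent: Tulahuen C4 trypomastigotes, 5000/well / Schedule: co-culture of at least 90 h after 3 h attachment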
# Numbers stand for hits; . = inactive; ? = inconclusive; / = not tested or not shown.
SMILES,CSC inhib,Lmaj promast,Mdm2-MdmX inh,Beta apoptosis,SKKanGAS inh,T cruzi inh
CN(C(=O)COC(=O)c1ccc(Br)c(S(=O)(=O)N2CCOCC2)c1)C1CCCCC1,.,/,.,.,/,/
COc1cccc(CNc2nc3ccccc3n2CCN2CCCCC2)c1OC,.,99.8,.,.,/,/
CCOC(=O)c1cnc2ccc(OCC)cc2c1NCc1ccccc1,.,98,.,.,.,.
Cc1cc2nc3c(=O)n(CCc4ccccc4)c(=O)[nH]c3nc2cc1N,.,/,.,.,.,56.4
Fc1ccc(Nc2ccnc(Nc3ccc(F)cc3)n2)cc1,.,95,.,.,.,.
c1cc(CNc2ccc3c(c2)OCO3)ccn1,/,.,.,.,.,.
Cn1c(-c2ccc3c(c2)OCO3)cnc1NCc1ccc(Cl)cc1,.,92.1,.,.,.,.
N#Cc1ccc(C(=O)Nc2nnc(-c3cccs3)o2)cc1,.,98,.,/,52,.
CSc1ccc(C=NNc2ccc(S(=O)(=O)Nc3ccccc3C(=O)O)cc2[N+](=O)[O-])cc1,.,/,.,.,/,/
CC(C)C(NS(=O)(=O)c1cccc2nsnc12)C(=O)NCc1ccc2c(c1)OCO2 (stereo not given),.,100.0,.,.,.,.
COC(=O)C(Cc1ccccc1)NC(=O)c1cc(S(=O)(=O)N(C)C)ccc1Cl (stereo not given),.,.,.,.,.,.
COCCCNc1nc2nonc2nc1N1CCC(C(C)N2CCOCC2)CC1 (stereo not given),.,.,.,.,.,.
Cc1ccc(OCC(O)Cn2c3ccccc3c3ccccc32)cc1 (stereo not given),?,.,.,.,.,.
Cc1ccc(CSc2ncnc3c2cnn3Cc2ccccc2)cc1C,.,.,.,.,.,.
CC1C/C(=N\NC(=S)NCc2ccccc2)CC(C)(C)C1 (stereo not given),.,99.2,.,.,?,.
COc1ccc(N=C2SC(CC(=O)Nc3ccccc3)C(=O)N2CC2CCCO2)cc1 (stereo not given),/,63.4,.,.,.,.
CCOC(=O)Nc1ccc(OCc2nnc3c4ccccc4c(C)nn23)cc1,.,.,.,.,94,.
O=C1OC(CN2CCOCC2)CN1N=Cc1ccc([N+](=O)[O-])o1 (stereo not given),.,/,.,.,/,/
N#CCCn1nc(-c2ccccc2)cc1Nc1ccccc1NC(=O)c1cccs1,.,59,.,.,.,.
CC(C)Cc1nc2oc3c(NCC(C)O)ncnc3c2c2c1CCCC2 (stereo not given),.,/,.,.,.,.
O=C(O)CCC(=O)NCc1cn(-c2ccccc2)nc1-c1cccc(Br)c1,.,58.9,.,.,.,.
C[C@H](NC(CCc1ccccc1)C(=O)O)C(=O)N1CCC[C@H]1C(=O)O (stereo not given in full),.,/,.,/,.,.
COCCn1cnc2c(c1=O)c1nc3ccccc3nc1n2/N=C/c1cccc(OC)c1,.,/,.,.,.,.
O=C(Nc1cccc(F)c1)N1CC=C(c2ccc(Cl)cc2)CC1,.,.,.,/,.,55
Cc1cc(Oc2ccc3ccccc3c2)nc(SCC(=O)c2ccccc2)n1,.,93.1,.,.,.,.
SMILES,CSC inhib,Lmaj promast,Mdm2-MdmX inh,Beta apoptosis,SKKanGAS inh,T cruzi inh
COc1ccc(CNC(=O)CN(Cc2ccccc2)S(=O)(=O)c2ccc(Cl)cc2)cc1,.,98,.,.,.,74
CCCS(=O)(=O)N1CCN(Cc2ccc3c(c2)c2ccccc2n3CC)CC1,.,71,.,.,.,?
CC(=O)N1CCN(C(=O)COC(=O)CNC(=O)c2ccccc2C)CC1,.,/,.,.,.,.
Cn1nc(C(F)(F)F)c(C#N)c1N1CCN(c2ccccc2)CC1,.,.,.,.,.,.
COC(=O)C1C/C(=N/NS(=O)(=O)c2ccc(C)cc2)CS1 (stereo not given),.,/,.,.,.,.
Cc1cc(N=Cc2c(O)n(-c3cccc(Cl)c3)c(=O)c3ccccc23)no1,.,.,.,.,.,.
S=C(Nc1cccc(Cl)c1)NC1CC2CCCC(C1)N2C1CCCC1 (stereo not given),.,72.9,.,.,.,.
Cc1ccc(NS(=O)(=O)c2cc3c4c(cccc4c2)C(=O)NC3=O)cc1C,79,/,.,.,.,.
C/C(=N\NC(=O)c1cccnc1)c1cccc([N+](=O)[O-])c1,.,.,.,.,.,.
COc1ccc(/C(C)=N/Nc2ccc(C(=O)O)cc2)cc1OC,.,51,.,.,.,.
